The list is not random: actives were taken first. Their share in the collection is about 2.4%.
Dynein transport – blocks dynein driven cargo transport along microtubules | 3617.4 mouse cells, GR-EGFP nuclear translocation imaging; test concentration mostly 20 µM; stimulated with dexamethasone, 1 µM; stronger effect = lower value | z-score, hits read low | 220,000 compounds, 0.47% hits;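 active = plate z-score of nuclear minus cytoplasmic receptor signal below a set negative limit, without overly bright fluorescence or cell loss, cut at about -3.5 in these data, passing the limit was not always enough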;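 note: z-score of nuclear minus cytoplasmic ring GR-EGFP intensity difference per well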
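medium = tetracycline-free induction medium containing charcoal-stripped FBS | probe or stimulus = dexamethasone, 1.0 µM final | timing = 48 h induction, then 1 h compound, then 30 min agonist, 37 °C | detection = automated 10x imaging of fixed Hoechst-stained cells | read-out basis = nuclear versus cytoplasmic GR-EGFP signal, averaged per well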
Hck Nef HTS – human Hck-Nef kinase inhibition. P08631. Recombinant Hck-YEEI plus Nef, Z-Lyte FRET kinase assay. inhibition, % at 20 µM. 220,000 compounds, 0.68% hits;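 active = Hck-Nef kinase inhibition above about 50%, limit read from the data; inactive = inhibition below that limit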;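 note: 0% = DMSO with Hck plus Nef and 100% = Hck alone without Nef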
Target sequence (P08631 whole entry, looked up): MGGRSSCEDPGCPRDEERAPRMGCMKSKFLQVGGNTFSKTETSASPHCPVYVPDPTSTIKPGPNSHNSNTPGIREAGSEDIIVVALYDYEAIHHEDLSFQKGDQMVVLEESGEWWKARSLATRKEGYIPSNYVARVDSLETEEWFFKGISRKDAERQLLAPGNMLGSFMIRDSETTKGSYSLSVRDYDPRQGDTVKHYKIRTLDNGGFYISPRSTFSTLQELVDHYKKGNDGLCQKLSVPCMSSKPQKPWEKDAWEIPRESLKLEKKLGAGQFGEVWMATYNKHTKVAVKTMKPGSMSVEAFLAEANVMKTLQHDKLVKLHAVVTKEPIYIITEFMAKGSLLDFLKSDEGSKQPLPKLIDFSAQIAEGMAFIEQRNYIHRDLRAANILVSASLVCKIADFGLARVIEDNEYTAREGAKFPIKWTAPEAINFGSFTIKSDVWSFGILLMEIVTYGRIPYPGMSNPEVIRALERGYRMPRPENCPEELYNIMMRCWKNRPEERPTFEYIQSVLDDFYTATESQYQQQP
Autophagy mod – alters autophagy in cells. AID 463193. 190,000 compounds, 0.98% hits. calls only at 10 µM (by protocol). MEF GFP-LC3 puncta imaging; test concentration mostly 10 µM;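 active = percentage of spot-positive cells more than 3 SD above its plate mean, without a fluorescence outlier flag or 80% toxicity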;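 note: spot-positive cell cutoff set from DMSO-treated cells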
Mdm2 ligase inh – inhibitors of human Mdm2 E3 ubiquitin ligase; 210,000 compounds, 0.11% hits; AID 1230; Q00987; cell-based MDM2 ubiquitination luciferase reporter, 2 h; 0 = plate control, 100 = twice control, blank-subtracted; signal enhancement, % at 5 µM;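 active = signal enhancement of 30% or more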;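 note: luminescence tracks abundance of the self-degrading MDM2-luciferase fusion protein; higher signal means inhibition of MDM2 E3 ligase activity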
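Test system: mammalian cells stably expressing self-ubiquitinating, self-degrading MDM2 E3–luciferase fusion; Amount: 2000 cells in each well; Medium: DMEM; Schedule: 4 h settle plus 2 h compound, 37 °C; Technique: SteadyLite luciferase luminescence after 15 min room-temperature reagent incubation; Benchmarks: plate control and blank wells.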
TNF death inh – blocks TNF-alpha induced death of Jurkat FADD-/- cells | Jurkat FADD-/- TNF necroptosis rescue, ATP luminescence, 24 h; 0 = TNF only, 100 = no-TNF cells | activation (protection from cell death), % at 10 µM | 220,000 compounds, 0.068% hits;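 active = activation, meaning protection from cell death, of at least 50% relative to plate controls; inactive = activation below 50%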;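 note: necroptosis triggered by 40 ng/mL TNF-alpha added together with compound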
L929 necroptosis – blocks zVAD induced death of L929 cells; L929 zVAD necroptosis rescue, ATP luminescence, 24 h; with zVAD 60 µM; 220,000 compounds, 0.38% hits; viability rescue, % at 10 µM;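 active = activation, scaled between plate controls, above about 75%, limit read from the data; inactive = activation under that limit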;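 note: 0% = zVAD with DMSO and 100% = DMSO alone without zVAD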
The depositor's hits bear a star; i = inactive; · = no result given; + = active, no number.

SMILES	Dynein transport	Hck Nef HTS	Autophagy mod	Mdm2 ligase inh	TNF death inh	L929 necroptosis
CCOC(=O)N1CCN(S(=O)(=O)c2ccc(C(=O)Nc3ccc4c(c3)C(=O)NC4=O)cc2)CC1	-0.74	2	i	-12	2	0
Cc1cccc(CC2S/C(=N/c3ccccn3)NC2=O)c1 (configuration not stated)	-0.18	7	+	0	-1	-1
N#Cc1ccc(-c2ccc(Cl)cc2)nc1SCC(=O)c1cccc(Cl)c1	-0.27	5	+	-18	0	0
CN(C)/C=C/c1c([N+](=O)[O-])c2ccc(O)cc2n1-c1ccccc1	-0.59	104*	·	-16	-21	1
CCCCn1c(N)c(S(=O)(=O)c2ccc(C)cc2)c2nc3ccccc3nc21	0.95	11	i	-6	-2	·
CCOCCCn1c(=NC(=O)c2cccs2)c(C#N)cc2c(=O)n3cccc(C)c3nc21	-0.53	20	·	-5	-10	1
N=c1sccn1CC(=O)Nc1cc(Cl)ccc1[N+](=O)[O-]	1.1	15	+	-21	2	0
O=C(N/N=C/c1c(Nc2cccc(C(F)(F)F)c2)nc2ccccn2c1=O)c1ccccc1	0.56	0	+	-6	-5	0
O=c1c(Br)c(N2CCCC2)cnn1-c1ccccc1	0.72	2	i	-22	0	0
Cc1cccc(N2CSC3=C(C#N)C(c4ccc(C)o4)CC(=O)N3C2)c1 (configuration not stated)	-1.4	80*	i	-9	-3	0
Oc1c(C=Nc2cccc3cccnc23)sc2ccccc12	-0.45	1	+	-54	-17	-1
COc1ccc(C(C(=O)NC2CCCCC2)N(C(=O)CCl)c2ccc(OC)cc2)cc1 (configuration not stated)	-0.68	-1	i	-21	-11	1
O=[N+]([O-])c1ccc(Nc2ccc(F)cc2)nc1	1.2	-6	i	-87	73*	4
O=C1N/C(=C/c2ccc(N3CCOCC3)o2)C(=O)N1c1ccccc1	-6.2*	-2	i	47*	1	0
CCOc1ccc2nc3c(cc2c1)CN(CCCO)C(=NCCOC)S3	-0.26	2	i	-7	2	0
Cc1ccc(NS(=O)(=O)c2ccc(OCC(N)=O)cc2)cc1	0.041	-8	i	-2	2	1
O=S(=O)(c1ccc(N2CCC(c3ccc(Cl)cc3)=N2)cc1)N(CCO)CCO	0.067	82*	i	-13	10	4
COC(=O)c1ccc(C(NC(=O)c2cccnc2)NC(=O)c2cccnc2)cc1	-0.5	-2	+	11	0	-1
COc1ccc(CC(=O)Nc2ccc(-c3noc(-c4cc(OC)c(OC)c(OC)c4)n3)cc2)cc1	0.86	6	+	5	-2	1
NC(=NCCc1c[nH]c2ccccc12)NC(=O)c1ccc(F)cc1	0.2	1	·	-19	-3	1
O=C(c1cccc2ccccc12)C1CCCN(C(=O)CCCn2cncn2)C1 (configuration not stated)	-0.57	42	i	9	0	-1
Cc1c2c(n3c(nc4ccccc43)c1C#N)N(c1ccccc1)CC2	0.39	6	+	-8	0	0
CSc1nc(N(CCO)CCO)c2sc3nc(-c4ccco4)c4c(c3c2n1)CCC4	-1	77*	i	-17	-5	2
Cc1cc(C)c(C(=O)/C=C/c2cccc3ccccc23)c(=O)[nH]1	-1.5	0	i	-10	-7	30
COc1ccc2cc(/C(C)=N/NC(=S)Nc3cc(S(=O)(=O)N4CCOCC4)ccc3N3CCOCC3)ccc2c1	0.75	-6	+	12	-1	0
SMILES	Dynein transport	Hck Nef HTS	Autophagy mod	Mdm2 ligase inh	TNF death inh	L929 necroptosis
Cc1cc(C)c2c3c(sc2n1)C1(CCSCC1)C(C#N)=C(N)O3	-0.18	0	i	·	-2	0
COC(=O)C1=CN(CC2CCCO2)C=C(C(=O)OC)C1c1cccc(O)c1 (configuration not stated)	-0.36	71*	i	-2	0	0
CN(C)CCN=Cc1c(O)n(Cc2ccc3c(c2)OCO3)c(=O)c2ccccc12	-0.87	21	i	-12	7	0
O=C(C[n+]1ccc(-c2nnc3n2CCCCC3)cc1)c1ccc(Cl)cc1	0.83	10	·	-96	3	1
Cc1cc(-c2nc3cccnc3s2)ccc1NS(=O)(=O)c1ccc2c(c1)OCCO2	-0.14	71*	i	-2	0	4
O=C(O)c1ccc(N/N=C/c2ccc(-c3ccccc3Cl)o2)cc1	-0.24	67*	·	-39	0	1
CCOc1cc(/C=N\Nc2ccc([N+](=O)[O-])cc2)ccc1OCC(=O)Nc1ccc(C)c(C)c1	-0.95	3	+	-9	-3	0
O=C(CSc1nc2c([nH]c3ccccc32)c(=O)n1-c1cccc(Cl)c1)N1CCOCC1	0.74	53*	i	-7	-1	-1
CCOCCCn1c(=N)c(C(N)=S)cc2c(=O)n3cccc(C)c3nc21	0.3	19	i	-3	-8	0
COC(=O)Cc1c(C)c2ccc(OC(=O)c3ccco3)cc2oc1=O	-0.55	102*	i	-15	-1	-1
COCCn1nnnc1CN(CCc1ccc(OC)c(OC)c1)Cc1cc2ccc(C)cc2[nH]c1=O	3.4	2	+	-6	-3	-1
O=C(NCc1cccs1)C1CCN(S(=O)(=O)c2cccc3cccnc23)CC1	-1.2	-1	i	-4	0	1
CCOC(=O)c1cc2c(=O)n3ccccc3nc2n(Cc2ccco2)c1=NC(=O)c1ccccc1OCC	0.089	20	i	-11	-1	-1
C[C@H](NC(N)=O)C(=O)OCC(=O)Nc1ccc(OC(F)F)cc1	0.56	1	i	-8	0	1
Cc1nc(COC(=O)c2ccc(CO)cc2)cs1	-0.37	2	i	-4	1	0
CCNC(=O)c1cc2c(=O)n3cccc(C)c3nc2n(CCc2ccccc2)c1=N	-1.2	98*	i	-22	-3	-1
O=C(O)C1Nc2c(O)cc(Cl)c([N+](=O)[O-])c2C2C=CCC12 (configuration not stated)	-0.74	70*	i	-8	-2	0
CCc1ccc2oc(-c3cc(N)ccc3O)nc2c1	0.28	1	i	-79	-13	1
CCOc1ccc(-n2cc(C(=O)Nc3ccc(Cl)cn3)c3cc(OC)c(OC)cc3c2=O)cc1	-0.22	0	+	-7	0	0
N#Cc1cc2cc3c(cc2nc1NCCNC(=S)NCCCN1CCOCC1)OCO3	0.68	74*	i	-9	4	0
CC(Cc1ccsc1)NC(=O)CCc1nnc(CCc2ccccc2)o1 (configuration not stated)	-0.097	7	i	-14	0	0
Cc1cc(NC(=O)CSc2nc(-c3ccccc3)nc3c2c(=O)n(C)c(=O)n3C)no1	-0.49	21	i	-8	0	0
CCCC(=O)Nc1ccc(Cl)c(NC(=O)c2cccnc2)c1	-0.13	4	i	-3	3	55
